Here are results for 7 compounds from ChEMBL document CHEMBL4765310, “Discovery of 4-(3,5-dimethoxy-4-(((4-methoxyphenethyl)amino)methyl)phenoxy)-N-phenylaniline as a novel c-myc inhibitor against colorectal cancer in vitro and in vivo” (Eur J Med Chem, 2020).

pIC50: −log10 of the molar value. Activity calls are given as the source filed them. No cut-off for these calls is given here.

The pIC50 is −log10 of the IC50, conventionally taken in molar units. Broadly, the inhibition is how much of the control response was suppressed.

Data set [1] relates to HT-29. Briefly: Antiproliferative activity against human HT-29 cells assessed as inhibition of cell viability measured after 72 hrs by MTT assay. The class given is functional, cell-based. The settings on record: HT-29, 72 h. Put shortly: (§1)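 Cells kept at 37 °C, 5% CO₂ in RPMI 1640, L-15 or DMEM with 10% FBS and 1% penicillin-streptomycin. Plated at 2-4 × 10³ cells/well and dosed 24 h after plating. After 72 h exposure, MTT added for 2-4 h at 37 °C. Formazan dissolved in DMSO, absorbance read at 570 nm. IC50 is the mean of at least three independent experiments.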
On the technique in general: Formazan colour is commonly taken as a measure of viable cells.

Data set [2] in a line: Toxicity in Balb/c mouse xenografted with human HT-29 cells assessed as reduction in body weight at 30 mg/kg, po administered via gavage measured after 10 days. The class given is organism-based. The settings on record: in vivo, 240 h, time 10 day. The method in brief:
(§2)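 Female BALB/c nude mice, 6–7 weeks old, injected subcutaneously with 8×10^6 HT29 cells. At about 100 mm³ average tumour volume, mice were randomised into groups (n=5). Dosing was daily oral gavage for 30 days in 10% DMSO/1% Tween-80/saline, with a vehicle group. Tumour size (calipers; 0.5 × shortest diameter² × longest diameter) and body weight were recorded every two days.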
A general note: In xenograft studies the graft and the host belong to different species.

For data set [3], the system named is HCT-15. Briefly: Antiproliferative activity against human HCT-15 cells assessed as inhibition of cell viability measured after 72 hrs by MTT assay. The class given is functional, cell-based. The settings on record: HCT-15, 72 h. Put shortly:
as §1

The test system of data set [4] is HCT-116. Briefly: Antiproliferative activity against human HCT-116 cells assessed as inhibition of cell viability measured after 72 hrs by MTT assay. The class given is functional, cell-based. The settings on record: HCT-116, 72 h. The method in brief:
as §1

Data set [5] deals with SW-620. Briefly: Antiproliferative activity against human SW-620 cells assessed as inhibition of cell viability measured after 72 hrs by MTT assay. The class given is functional, cell-based. The settings on record: SW-620, 72 h. Put shortly: as §1
Data set [6] concerns HT-29. Briefly: Antitumour activity against human HT-29 cells xenografted in Balb/c mouse assessed as inhibition of tumour growth at 30 mg/kg, po administered via gavage for 30 days and measured every 2 days by vernier caliper analysis. The settings on record: time 30.0 day. The class given is functional, organism-based. The method in brief:
as §2

For data set [7], the system named is DLD-1. Briefly: Antiproliferative activity against human DLD-1 cells assessed as inhibition of cell viability measured after 72 hrs by MTT assay. The class given is functional, cell-based. The conditions noted are these: DLD-1, 72 h. Put shortly:
as §1

The subject of data set [8] is L02. Briefly: Cytotoxicity against human L02 cells assessed as inhibition of cell viability at 0.625 to 40 uM measured after 72 hrs by MTT assay. The class given is cell-based. The settings on record: l02, 72 h, dose 0.625-40 µM. Put shortly:
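Cells were grown at 37 °C, 5% CO2, in medium with 10% FBS, and seeded at 2–4×10^3 cells/well. Compound was added 24 h after plating and left for 72 h. MTT (5 mg/mL stock) was then added for 2–4 h at 37 °C, formazan was dissolved in DMSO, and absorbance read at 570 nm. Values are means of at least three independent experiments.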

The species entered for data set [9] is Homo sapiens. Briefly: Inhibition of dimerization of N-terminal His6-tagged human c-Myc bHLHZip domain (353 to 439 residues)/Max(151 residues) (unknown origin) expressed in Escherichia coli BL21DE3 assessed as inhibition of c-Myc/Max/DNA complex formation at 20 uM preincubated with c-Myc/Max for 1.5 hrs followed by incubation with DNA oligo for 0.5 hrs by EMSA analysis relative to control. The settings on record: time 2.0 hrs. The method in brief: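 Gel-shift used His-tagged Myc/Max complex (50 nM) with a biotinylated E-box duplex oligo (50 nM). Buffer was PBS pH 7.0 with 10 mM EDTA, 500 mM KCl, 30 mM MgCl2, 5% glycerol, 0.1% NP40, 1.5 mM DTT and 10% DMSO. Protein was preincubated with compound at 20 μM for 1.5 h at room temperature, then DNA was added for 0.5 h. Inhibition is relative to DMSO; three independent experiments.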
(In general: Mobility shift assays separate free from complexed probe on a gel.)

Data set [10] is described as follows: Inhibition of dimerization of N-terminal His6-tagged human c-Myc bHLHZip domain (353 to 439 residues)/Max(151 residues) (unknown origin) expressed in Escherichia coli BL21DE3 measured after 1 hr by ELISA. Put shortly:
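Myc bHLHZip (5.5 μg/well) was coated at 4 °C for 24 h in PBS pH 7.0 buffer (EDTA, KCl, MgCl2, glycerol, NP40, DTT), then blocked with 3% BSA for 2 h at 37 °C. Detection used rabbit anti-c-Myc, HRP anti-rabbit and TMB, read at 450 nm.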

Consider `O=c1[nH]cc(F)c(=O)[nH]1` [FLUOROURACIL], for which the pIC50 is 4.87 in [1]; 4.96 in data set [3]; 4.91 in [4]; 4.82 in data set [5]; 4.94 in [7]. In addition, the Activity entry in data set [2] and in [8] was “Toxic” each time. Further, the outcome in data set [6] was Active.

On to `COc1cc(Oc2cccc(Nc3ccccc3)c2)cc(OC)c1CNC1CC1`, for which the pIC50 in data set [1] is 4.91; in [10], less than 3.82; in [3], 5.21; in data set [4], less than 4.70; in [5], less than 4.70; in [7], less than 4.70. Also, the inhibition in [9] amounted to 1.7%.

With `COc1ccc(CCNCc2c(OC)cc(Oc3cccc(Nc4ccccc4)c3)cc2OC)cc1`, the pIC50 is 5.99 in [1]; 4.16 in data set [10]; 5.90 in data set [3]; 6.01 in data set [4]; 5.21 in data set [5]; 5.95 in data set [7]. Also, the inhibition in data set [9] came to 75.1%.

As to `COc1cc(Oc2cccc(Nc3ccccc3)c2)cc(OC)c1CN(CCO)CCO`, the pIC50 was less than 4.70 in data set [1]; less than 3.82 in [10]; 5.05 in [3]; less than 4.70 in [4]; less than 4.70 in [5]; less than 4.70 in data set [7]. For the same compound, the inhibition in [9] amounted to 6.1%.

`COc1ccc(CCCNCc2c(OC)cc(Oc3ccc(Nc4ccccc4)cc3)cc2OC)cc1`: the pIC50 in [1] was 5.16; in data set [10], 4.14; in [3], 5.66; in data set [4] it was 5.49; in data set [5] it was 4.84; in data set [7] it was 5.33. Besides, the inhibition in [9] was determined as 70.6%.

`COc1cc(Oc2cccc(Nc3ccccc3)c2)cc(OC)c1CNC12CC3CC(CC(C3)C1)C2`: the negative-log IC50 (pIC50) in [1] was 5.45; in data set [10] it was 3.83; in data set [3] it was 5.19; in data set [4] it was less than 4.70; in data set [5] it was less than 4.70; in [7] it was 5.13. Besides, in [9], the inhibition was 12.6%.

With `COc1ccc(CCNCc2ccc(Oc3cccc(Nc4ccccc4)c3)cc2OC)cc1`, the pIC50 in [1] is 5.40; in data set [10] it was 3.99; in data set [3], 5.99; in data set [4] it was 5.57; in data set [5], 5.11; in data set [7], 5.39. Also, the inhibition in data set [9] came to 42.1%.
